Legend:
Phosphodiesterase 3 [1] = target: T1, Phosphodiesterase 3 (Homo sapiens, UniProt Q14432+Q13370); assay: Inhibition of guinea pig ventricular Phosphodiesterase 3 at 20 uM; assay type: protein assay; conditions: Cavia porcellus, target entry is the homologue from another species
In short: (§1)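 Guinea pig ventricular PDE III/IV resolved by Mono-Q anion exchange (50–1000 mM sodium acetate gradient, Bis-Tris pH 6.5); isoenzymes characterized by substrate selectivity, Ca2+/calmodulin and selective inhibitors; pools stored -20 °C with 1 g/L BSA. Thompson–Strada assay, cAMP substrate 0.25 μM, duplicates; drugs in DMSO; IC50 by nonlinear regression or % inhibition at stated concentration, n = 3, ±SEM.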

Phosphodiesterase 4 [2] = target: T2, Phosphodiesterase 4 (Homo sapiens, UniProt P27815+Q08499+Q07343+Q08493); assay: Inhibition of guinea pig ventricular Phosphodiesterase 4; assay type: protein assay, Cavia porcellus; conditions: target entry is the homologue from another species
Phosphodiesterase 4 [3] = target: T2, Phosphodiesterase 4; assay: Inhibition of guinea pig ventricular Phosphodiesterase 4 at 200 uM; assay type: protein assay; conditions: Cavia porcellus, target entry is the homologue from another species; in short: as §1
[4] = target: Phosphodiesterase 4 (Rattus norvegicus) (UniProt P14270+P14646+P14644+P54748); assay: Displacement of [3H]rolipram from rat brain membranes at 10 uM; assay type: cell membranes; conditions: Membrane
Phosphodiesterase 3 [5] = target: T1, Phosphodiesterase 3; assay: Inhibition of guinea pig ventricular Phosphodiesterase 3 at 200 uM; conditions: Cavia porcellus, target entry is the homologue from another species
Phosphodiesterase 3 [6] = target: T1, Phosphodiesterase 3; assay: Inhibition of guinea pig ventricular Phosphodiesterase 3; assay type: protein assay, Cavia porcellus; conditions: target entry is the homologue from another species

SMILES | inhibition (Phosphodiesterase 3 [1]) [%] | IC50 (Phosphodiesterase 4 [2]) [µM] | inhibition (Phosphodiesterase 4 [3]) [%] | inhibition [4] [%] | inhibition (Phosphodiesterase 3 [5]) [%] | IC50 (Phosphodiesterase 3 [6]) [µM]
CCOC(=O)c1nc2c(O)n(CC)nc(-c3ccccc3)c-2c1C | 30 | 0.6 | – | – | – | –
CCn1nc(-c2ccccc2)c2c(C)nnc-2c1O | 35 | 2 | – | – | – | –
Cc1nn(C)c2c(=O)n(Cc3ccccc3)nc(-c3ccccc3)c12 | – | – | 45 | 11 | 30 | –
Cc1nnc2c(O)n(Cc3ccccc3)nc(-c3ccccc3)c1-2 | – | 3.1 | – | 54 | 60 | –
CCn1nc(-c2ccccc2)c2c(c1=O)N(C)CC(C#N)=C2C | 51 | 1.1 | – | – | – | –
CCOC(=O)c1sc2c(=O)n(CC)nc(-c3ccccc3)c2c1C | – | 0.9 | – | – | – | 5.9
O=c1c2cccnc2c(-c2cccc(Cl)c2)nn1Cc1ccncc1 | – | 0.056 | – | – | – | 5.1
COc1ccc(C2CNC(=O)C2)cc1OC1CCCC1 (centres undefined) [ROLIPRAM] | – | – | – | – | – | 242
CCOC(=O)c1sc2c(=O)n(Cc3ccccc3)nc(-c3ccccc3)c2c1C | 20 | 11 | – | – | – | –
CCOC(=O)c1nc2c(O)n(Cc3ccccc3)nc(-c3ccccc3)c-2c1C | 33 | 31 | – | 28 | – | –
CCOC(=O)c1sc2c(=O)n(CC)nc(-c3cccc([N+](=O)[O-])c3)c2c1C | 25 | 1.3 | – | – | – | –
CCOC(=O)c1sc2c(=O)n(CC)nc(-c3cccc(Cl)c3)c2c1C | 56 | 0.8 | – | – | – | –
CCn1nc(-c2ccccc2)c2c(C)nn(C)c2c1=O | 35 | 7.4 | – | 46 | – | –

Source: ChEMBL document CHEMBL1130022, “Novel heterocyclic-fused pyridazinones as potent and selective phosphodiesterase IV inhibitors” (J Med Chem, 1997)
